Sampled rows, rich in hits. Any-hit rate of the full collection: about 5.5%.
BB579 growth dn = yeast BB579 growth reduction in restrictive medium; S. cerevisiae BB579 growth, OD615, 48 h; inhibition, % at 10 µM; hit rate 0.51% among 140,000; AID 804;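 active = inhibition above a set limit, 3 SD over the mean compound inhibition, cut at about 44% in these data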
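System: Saccharomyces cerevisiae DeaD strain BB579, replicative lifespan model yeast | Buffer or medium: Restrictive glucose-based CSMM-D medium | Times: 4 h preincubation and 48 h exposure at 30 °C | Detection: OD615 turbidity measurement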
Cl transport mod = modulators of human KCC2 chloride dependent transport; B-score of Tl+ flux slope (higher = more flux/activation; lower = inhibition) at 10 µM; Q9H2X9; KCC2 cells, thallium flux FluoZin-2 fluorescence; hit rate 2.2% among 190,000;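 active = thallium flux slope and its plate-corrected score both differing from the plate sample mean at a set confidence after two filtering rounds, in either direction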;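 also: slope of fluorescence scaled to starting intensity during 10 to 20 s after thallium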
Target sequence (Q9H2X9 whole entry, looked up): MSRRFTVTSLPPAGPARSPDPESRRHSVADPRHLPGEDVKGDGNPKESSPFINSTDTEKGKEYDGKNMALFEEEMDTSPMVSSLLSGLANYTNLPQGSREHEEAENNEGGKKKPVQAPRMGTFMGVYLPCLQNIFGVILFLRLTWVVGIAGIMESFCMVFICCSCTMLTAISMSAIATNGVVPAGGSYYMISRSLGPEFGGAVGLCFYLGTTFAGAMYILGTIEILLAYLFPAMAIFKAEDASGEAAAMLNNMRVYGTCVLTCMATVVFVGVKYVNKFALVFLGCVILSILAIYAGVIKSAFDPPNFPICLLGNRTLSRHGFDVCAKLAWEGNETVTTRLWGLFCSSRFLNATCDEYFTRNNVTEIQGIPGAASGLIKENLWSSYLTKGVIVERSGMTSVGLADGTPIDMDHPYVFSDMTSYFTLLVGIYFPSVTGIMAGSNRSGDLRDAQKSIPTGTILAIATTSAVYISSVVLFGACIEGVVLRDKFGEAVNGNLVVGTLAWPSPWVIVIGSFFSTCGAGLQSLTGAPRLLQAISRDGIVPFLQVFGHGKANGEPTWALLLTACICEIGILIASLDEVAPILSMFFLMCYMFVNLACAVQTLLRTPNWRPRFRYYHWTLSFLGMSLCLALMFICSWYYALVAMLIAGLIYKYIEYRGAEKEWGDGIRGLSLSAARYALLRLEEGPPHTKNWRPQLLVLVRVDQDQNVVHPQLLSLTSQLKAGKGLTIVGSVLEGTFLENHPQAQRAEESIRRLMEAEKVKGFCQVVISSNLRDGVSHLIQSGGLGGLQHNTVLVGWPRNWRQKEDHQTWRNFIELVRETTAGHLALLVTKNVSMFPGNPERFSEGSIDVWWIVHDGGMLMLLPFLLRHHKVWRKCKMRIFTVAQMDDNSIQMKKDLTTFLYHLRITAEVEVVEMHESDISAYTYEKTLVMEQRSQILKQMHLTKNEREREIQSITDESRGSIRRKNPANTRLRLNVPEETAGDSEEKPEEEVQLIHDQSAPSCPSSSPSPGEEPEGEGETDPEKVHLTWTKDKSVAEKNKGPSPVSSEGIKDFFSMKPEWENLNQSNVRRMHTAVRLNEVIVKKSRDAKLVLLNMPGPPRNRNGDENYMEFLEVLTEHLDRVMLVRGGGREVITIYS
WT yeast gro inh = growth inhibition of WT yeast, mitochondrial fusion screen; mitochondrial fusion phenotypic screen, WT strain; inhibition, % at 10 µM; hit rate 2.1% among 190,000; AID 1362; in the data active = inhibition above about 58%; tested in S. cerevisiae
RAM inhibit = inhibitors of the yeast RAM network; S. cerevisiae dse1pr::URA3 reporter, 5-FOA growth OD615, 2 d; analog-sensitive cbk1-as2 kinase mutant strain; inhibition, % at 50 µM; hit rate 1.8% among 190,000;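 active = inhibition above a set limit, 3 SD over mean compound inhibition, cut at about 8.4% in these data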;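 also: inhibition rescues growth on 5-FOA so higher OD means more RAM inhibition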
Yeast lifespan up = extends the lifespan of yeast | S. cerevisiae growth with nicotinamide, OD615; deaD strain in restrictive glucose medium | inhibition of the nicotinamide effect, % at 10 µM | hit rate 0.68% among 130,000;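 active = inhibition above a set limit, placed 3 SD over the median of all compounds, cut at about 26% in these data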
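System: DeaD-strain S. cerevisiae / Buffer or medium: CSMM-D, restrictive glucose (dextrose) synthetic minimal medium / Probe or stimulus: nicotinamide, 1.5 mM, co-present with compound / Compound: one concentration, 10 µM, DMSO 0.25% / Incubation: 48 h compound exposure at 30 °C, humidified / Technique: optical density (absorbance) at 615 nm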
Numbers stand for hits.

COc1ccccc1NS(=O)(=O)c1cccc(C(=O)N/N=C2\CC(=O)CC(C)(C)C2)c1 was read as BB579 growth dn inactive, Cl transport mod inactive, WT yeast gro inh inactive, RAM inhibit inactive and Yeast lifespan up inactive.
COC(=O)C1=C(C)N=c2s/c(=C/c3cccs3)c(=O)n2C1c1cccs1 (configuration not stated) was read as BB579 growth dn inactive, WT yeast gro inh inactive, RAM inhibit 9.2 and Yeast lifespan up inactive.
Screening CCn1c(=N)n(CC(=O)C23CC4CC(CC(C4)C2)C3)c2ccccc21 returned BB579 growth dn inactive, Cl transport mod inactive, WT yeast gro inh 90, RAM inhibit inactive and Yeast lifespan up inactive.
For Cc1nnc(Sc2nc3c(c(=O)[nH]c(=O)n3C)n2Cc2ccccc2Cl)s1 the results were WT yeast gro inh inactive.
`Cc1nn(-c2ccccc2)c(Cl)c1/C=C1\SC(=S)N(C)C1=O` gave BB579 growth dn inactive, Cl transport mod inactive, WT yeast gro inh inactive, RAM inhibit 8.4 and Yeast lifespan up inactive.
CC(=O)NC(CCS(C)(=O)=O)C(=O)Nc1ccc2c(c1)OCCO2 (configuration not stated) was read as BB579 growth dn inactive, Cl transport mod inactive, WT yeast gro inh inactive and RAM inhibit inactive.
CCOc1ccc(-n2c(SCC(=O)Nc3cc(C)on3)nnc2-c2c[nH]c3ccccc23)cc1 was read as BB579 growth dn inactive, Cl transport mod inactive, WT yeast gro inh 63, RAM inhibit 8.6 and Yeast lifespan up inactive.
`Cc1ccc(NC(=O)C(Nc2cccc(C)c2)c2ccccc2)cc1` (configuration not stated) gave BB579 growth dn inactive, Cl transport mod inactive, WT yeast gro inh 70, RAM inhibit inactive and Yeast lifespan up inactive.
O=C(Nc1ccc(Br)cc1)c1cccn1-c1ncc(C(F)(F)F)cc1Cl was read as BB579 growth dn inactive, WT yeast gro inh 78, RAM inhibit inactive and Yeast lifespan up inactive.
For CCc1ccc(-c2cc(C(F)(F)F)n3nc(C(=O)Nc4cnn(Cc5ccc(C)cc5)c4)cc3n2)s1 the results were BB579 growth dn inactive, Cl transport mod inactive, WT yeast gro inh inactive, RAM inhibit inactive and Yeast lifespan up inactive.
`Cc1c(NC2=CC(=O)CC(C)(C)C2)ccc([N+](=O)[O-])c1C` gave BB579 growth dn inactive, Cl transport mod inactive, WT yeast gro inh inactive, RAM inhibit inactive and Yeast lifespan up inactive.
Screening Cc1ccc(C)c2c1cc(C)c1nnc(SCC(=O)N3CCCc4ccccc43)n12 returned BB579 growth dn inactive, Cl transport mod inactive, WT yeast gro inh inactive, RAM inhibit inactive and Yeast lifespan up inactive.
For CCN(CC)c1ccc(/C=C2/C(=O)c3ccc(C(=O)O)cc3C2=O)cc1 the results were BB579 growth dn inactive, Cl transport mod inactive, WT yeast gro inh inactive, RAM inhibit 9.9 and Yeast lifespan up inactive.
`Cc1ccc(/C=C/C(=O)O)cc1S(=O)(=O)NCc1ccco1` gave Cl transport mod inactive, WT yeast gro inh inactive and RAM inhibit inactive.
O=C(CCc1ccc(Oc2cc([N+](=O)[O-])cc([N+](=O)[O-])c2)cc1)N1CCCCC1 was read as BB579 growth dn inactive, Cl transport mod inactive, WT yeast gro inh inactive, RAM inhibit inactive and Yeast lifespan up inactive.
Screening Cc1ccc(-c2nn(-c3ccccc3)cc2/C=C(\C#N)C(=O)NCc2ccccc2)cc1 returned BB579 growth dn inactive, Cl transport mod inactive, WT yeast gro inh inactive, RAM inhibit inactive and Yeast lifespan up inactive.
Screening C/C(=N\NC(=O)c1ccccc1O)c1c(O)cc(C)oc1=O returned BB579 growth dn inactive, Cl transport mod inactive, WT yeast gro inh inactive, RAM inhibit inactive and Yeast lifespan up inactive.
`Cc1ccc(C2c3c(C)nn(-c4ccc([N+](=O)[O-])cc4)c3N=C3C(=O)Nc4ccccc4N32)cc1` (configuration not stated) gave Cl transport mod inactive, WT yeast gro inh inactive and RAM inhibit 9.9.
`CCCCCCn1c(=O)c(-c2ccccc2)c(O)c2ccccc21` gave BB579 growth dn inactive, WT yeast gro inh inactive, RAM inhibit 9.5 and Yeast lifespan up inactive.
`CCC(CO)Nc1nc2ccc(Cl)cc2c2ccccc12` (configuration not stated) gave Cl transport mod inactive.
Cc1cc(NCCN2CCOCC2)n2nc(C)c(-c3ccccc3)c2n1 was read as BB579 growth dn inactive, Cl transport mod inactive, WT yeast gro inh inactive, RAM inhibit inactive and Yeast lifespan up inactive.
`CC1=NNC(=O)/C1=C\c1cn(-c2ccccc2)nc1-c1cccs1` gave BB579 growth dn 96, Cl transport mod inactive, WT yeast gro inh inactive, RAM inhibit inactive and Yeast lifespan up inactive.
Cc1sc(NC(=O)c2ccco2)c(C(c2ccccc2)N2CCC(C)CC2)c1C (configuration not stated) was read as Cl transport mod inactive, WT yeast gro inh inactive and RAM inhibit inactive.
Screening COc1ccc(CC(=O)NC(C)c2nnc(SCC(=O)Nc3cc(C)ccc3OC)n2C)cc1 (configuration not stated) returned Cl transport mod inactive, WT yeast gro inh inactive and RAM inhibit inactive.
O=C(Nc1ncc(Br)s1)C(Cc1ccccc1)n1cccc1 (configuration not stated) was read as BB579 growth dn inactive, WT yeast gro inh 82, RAM inhibit inactive and Yeast lifespan up inactive.
Screening O=C1COC(c2ccccc2)C2CCCCN12 (configuration not stated) returned BB579 growth dn inactive, Cl transport mod inactive, WT yeast gro inh inactive, RAM inhibit inactive and Yeast lifespan up inactive.
CCOc1ccc2nc(NS(C)(=O)=O)sc2c1 was read as BB579 growth dn inactive, Cl transport mod inactive, WT yeast gro inh inactive, RAM inhibit inactive and Yeast lifespan up inactive.
For CCOC(=O)c1c(C)n(-c2ccc(C)cc2)c2ccc(OCC(O)CN3CCN(C)CC3)cc12 (configuration not stated) the results were Cl transport mod inactive, WT yeast gro inh 92 and RAM inhibit inactive.
For NC(=O)COC(=O)c1cc([N+](=O)[O-])ccc1NCCO the results were Cl transport mod inactive.
`CC(C)(C)C1CCc2c(sc(NC(=O)CSc3ncn[nH]3)c2C#N)C1` (configuration not stated) gave BB579 growth dn inactive, Cl transport mod inactive, WT yeast gro inh 93 and RAM inhibit inactive.
`CSC1=C(C#N)C(c2ccccc2Cl)C2=C(N1)c1ccccc1C2=O` (configuration not stated) gave BB579 growth dn inactive, Cl transport mod inactive, WT yeast gro inh inactive, RAM inhibit inactive and Yeast lifespan up 28.
`O=c1c2c(nc3c(-c4ccccc4)c[nH]n13)CCCC2` gave BB579 growth dn inactive, Cl transport mod 2.8, WT yeast gro inh inactive, RAM inhibit inactive and Yeast lifespan up inactive.
CC(C)(C)OC(=O)NNC(=O)Nc1ccccc1C(F)(F)F was read as Cl transport mod inactive, WT yeast gro inh inactive and RAM inhibit inactive.
COc1cccc(N/C(SCc2cccc([N+](=O)[O-])c2)=C(/C#N)C(N)=O)c1 was read as Cl transport mod inactive, WT yeast gro inh inactive and RAM inhibit 8.5.
Screening O=C(N/C=C\n1cnc2cc(C(F)(F)F)ccc21)c1ccc([N+](=O)[O-])cc1 returned Cl transport mod inactive.
`COc1ccc(O)c(C(=O)CC(=O)c2ccccc2)c1` gave BB579 growth dn inactive, Cl transport mod 21.6, WT yeast gro inh inactive, RAM inhibit inactive and Yeast lifespan up inactive.
For CCN(CC)c1ccc(/C=C2\SC(=O)N(C(C)C)C2=O)o1 the results were Cl transport mod inactive.
Screening O=C(NCC1CCCO1)C(c1ccc(F)cc1)N(CC1CCCO1)C(=O)c1ccc(-c2ccccc2)[nH]1 (configuration not stated) returned Cl transport mod inactive, WT yeast gro inh inactive and RAM inhibit inactive.

Screening data (PubChem)
